In ChEMBL document CHEMBL4052812, “Imidazo[1,2-α]pyridines possess adenosine A1 receptor affinity for the potential treatment of cognition in neurological disorders” (Bioorg Med Chem Lett, 2017) one finds Ki, inhibition and Ratio Ki data, which are given here for 19 compounds.

Test [1] deals with T1, Adenosine receptor A1 (Rattus norvegicus, UniProt P25099).
T1 sequence (P25099 whole entry): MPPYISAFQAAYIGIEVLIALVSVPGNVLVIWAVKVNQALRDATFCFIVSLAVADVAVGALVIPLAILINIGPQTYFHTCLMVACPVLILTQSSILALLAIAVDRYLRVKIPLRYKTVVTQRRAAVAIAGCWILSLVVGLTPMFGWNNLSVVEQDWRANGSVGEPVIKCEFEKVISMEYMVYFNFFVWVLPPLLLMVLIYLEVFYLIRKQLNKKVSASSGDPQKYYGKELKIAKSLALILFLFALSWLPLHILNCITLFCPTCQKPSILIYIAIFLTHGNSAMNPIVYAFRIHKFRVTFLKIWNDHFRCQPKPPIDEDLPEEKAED
Put plainly: Displacement of [3H]-DPCPX from A1 receptor in rat whole brain membrane assessed as effect on GTP shift in presence of 100 uM GTP. The format is cell membranes. The method in brief:
(§1)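 GTP shift test on rat whole brain membranes. [3H]DPCPX binding is run without GTP and with 100 µM GTP added. Ki is taken from a sigmoidal competition curve in each condition, in triplicate. The shift is Ki with GTP divided by Ki without GTP.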
Background: In a radioligand displacement assay an active substance lowers the binding of a labelled ligand.

Test [2] addresses T1, Adenosine receptor A1. Put plainly: (§2) Displacement of [3H]-DPCPX from A1 receptor in rat whole brain membrane. The format is cell membranes. The method, boiled down: (§3)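 Competition binding against [3H]DPCPX (Kd 0.36 nM) on rat whole brain membranes. Nonspecific binding set with 100 µM CPA. Eight test concentrations from 0 to 100 µM. IC50 from a sigmoidal fit of specific binding against log concentration, converted to Ki. Run in triplicate, mean ± SEM. Where no full curve was obtained, percent displacement of radioligand at 100 µM is given.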

The target in test [3] is Adenosine receptor A2a (Rattus norvegicus) (UniProt P30543). In words: (§4) Displacement of [3H]-NECA from A2A receptor in rat striatal membrane in presence of A1 receptor agonist N6-cyclopentyladenosine. The format is cell membranes. Further details: concentration or dose not given beside the values. The settings on record: Striatum, concentration not given here. The method, boiled down:
(§5)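 Competition binding against [3H]NECA (Kd 15.3 nM) on rat striatal membranes, with the A1 agonist CPA present to suppress A1 binding. Nonspecific binding set with 100 µM CPA. Eight concentrations from 0 to 100 µM. Ki from the IC50 of a sigmoidal fit, in triplicate, mean ± SEM. Otherwise percent displacement at 100 µM.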

A further test addresses Adenosine receptor A2a (Rattus norvegicus, UniProt P30543). Described as §4. The format is cell membranes, Striatum. The method, boiled down:
as §5

In test [4] the target is T2, Adenosine receptor A1 (Rattus norvegicus) (UniProt P25099).
T2 sequence (whole entry): T1 sequence (P25099 whole entry)
Put plainly: Ratio of Ki for adenosine receptor A1 in rat brain membrane in presence of GTP to Ki for adenosine receptor A1 in rat brain membrane in absence of GTP. The class given is cell membranes. The method in brief:
as §1

For test [5], the target named is T2, Adenosine receptor A1 (Rattus norvegicus). Described as §2. The format is cell membranes. Further details: concentration or dose not given beside the values. The settings on record: concentration not given here. The method in brief: as §3
A short description of test [6]: Displacement of [3H]CGS21680 from A2A receptor in bovine striatal membrane. The class given is cell membranes, Bos taurus, Striatum.
The target of test [7] is T3, Adenosine receptor A1 (Homo sapiens) (UniProt P30542).
T3 sequence (whole entry): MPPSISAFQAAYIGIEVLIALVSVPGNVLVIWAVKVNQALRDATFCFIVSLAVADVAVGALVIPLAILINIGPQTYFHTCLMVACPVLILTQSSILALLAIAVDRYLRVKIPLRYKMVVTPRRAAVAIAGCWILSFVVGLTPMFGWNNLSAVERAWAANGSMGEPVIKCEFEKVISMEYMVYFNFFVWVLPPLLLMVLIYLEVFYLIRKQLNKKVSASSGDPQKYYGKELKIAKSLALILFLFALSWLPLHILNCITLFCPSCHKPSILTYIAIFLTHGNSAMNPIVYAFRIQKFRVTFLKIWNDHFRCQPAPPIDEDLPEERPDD
In words: Displacement of [3H]-DPCPX from recombinant human A1 receptor expressed in CHOK1 cells at 100 uM measured after 30 mins by liquid scintillation counting method relative to control. The format is cell-based.

Chain of Adenosine receptor A2a (Rattus norvegicus) (P30543 whole entry): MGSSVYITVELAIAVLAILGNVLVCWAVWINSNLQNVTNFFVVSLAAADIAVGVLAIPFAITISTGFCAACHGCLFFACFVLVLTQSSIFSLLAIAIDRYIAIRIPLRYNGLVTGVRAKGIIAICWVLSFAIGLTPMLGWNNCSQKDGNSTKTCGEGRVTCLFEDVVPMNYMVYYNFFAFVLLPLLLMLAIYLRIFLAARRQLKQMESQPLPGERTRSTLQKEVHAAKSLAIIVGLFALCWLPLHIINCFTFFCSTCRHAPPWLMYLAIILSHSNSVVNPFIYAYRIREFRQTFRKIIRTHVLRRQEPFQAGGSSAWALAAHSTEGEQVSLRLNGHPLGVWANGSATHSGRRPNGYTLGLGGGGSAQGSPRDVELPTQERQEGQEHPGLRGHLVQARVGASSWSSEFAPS
Chain of Adenosine receptor A2a (P30543 whole entry): as above

What is called Ki is a measure of affinity in units of concentration, obtained from inhibition or displacement. What is called inhibition is the share of the control response that was lost under treatment. For `Cc1ccc(-c2nc3ccccn3c2NC2CCCCC2)cc1`, the Ki was 2000 nM on Adenosine receptor A1 [1], 2.06 µM at Adenosine receptor A1 [2] and above 100 µM at Adenosine receptor A2a. In addition, the inhibition in test [3] stood at 83%. Moreover, in test [4], the Ratio Ki was 0.97.
Regarding `FC(F)(F)c1ccc(-c2nc3ccccn3c2NC2CCCCC2)cc1`, the inhibition in test [5] is 76%; in test [3] it was 74%. Besides, the Ki on Adenosine receptor A1 [2] and on Adenosine receptor A2a was above 100 µM in each case.
Regarding `O=C(Nc1nc(-c2ccccc2)nc2nc(-c3ccccc3)cn12)C1CCCC1`, the Ki in test [6] stood at 2.5 µM.
Same read-out and setting: the same measure for `CC(=O)Nc1nc(-c2ccccc2)nc2nc(C)cn12`: above 10 µM.
As to `Brc1ccc(-c2cn3ccccc3n2)cc1`, the values for the inhibition in test [5] and in test [3] were 86% and 87%, respectively. In addition, the Ki on Adenosine receptor A1 [2] and at Adenosine receptor A2a was above 100 µM in each case.
In the case of `Clc1ccc(-c2nc3ccccn3c2NC2CCCCC2)cc1`, the inhibition in test [5] came to 61%; in test [3] it was 64%. The Ki on Adenosine receptor A1 [2] and at Adenosine receptor A2a was above 100 µM in each case.
Turning to `c1ccc(CNc2c(-c3ccccc3)nc3ccccn23)cc1`, the inhibition in test [7] is 89%.
On to `c1ccn2ccnc2c1`, for which the inhibition worked out at 100% in test [5] and 75% in test [3]. Also, the Ki on Adenosine receptor A1 [2] and on Adenosine receptor A2a was above 100 µM each time.
For `O=[N+]([O-])c1ccc(-c2nc3ccccn3c2NC2CCCCC2)cc1`, the inhibition amounted to 99% in test [5] and 69% in test [3]. Also, the Ki on Adenosine receptor A1 [2] and on Adenosine receptor A2a was above 100 µM throughout.
On to `COc1ccc(-c2nc3ccccn3c2NC2CCCCC2)cc1`, for which the Ki is 7.61 µM on Adenosine receptor A1 [2] and above 100 µM on Adenosine receptor A2a. Moreover, in test [3], the inhibition came to 55%.
Turning to `Fc1ccc(-c2nc3ccccn3c2NC2CCCCC2)cc1`, the inhibition worked out at 63% in test [5] and 90% in test [3]. In addition, the Ki at Adenosine receptor A1 [2] and at Adenosine receptor A2a was above 100 µM each time.
As for `Oc1ccc(-c2nc3ccccn3c2NC2CCCCC2)cc1`, the values for the Ki on Adenosine receptor A1 [2] and at Adenosine receptor A2a were 5.53 µM and above 100 µM, respectively. Moreover, the inhibition in test [3] was determined as 27%.
As to `c1ccc(-c2nc3ccccn3c2NC2CCCCC2)cc1`, the inhibition in test [5] came out at 57%; in test [3], 77%. Besides, the Ki on Adenosine receptor A1 [2] and on Adenosine receptor A2a was above 100 µM each time.
In the case of `Nc1c(-c2ccccc2)nc2ccccn12`, the inhibition in test [5] was found to be 52%; in test [3] it was 86%. The Ki at Adenosine receptor A1 [2] and on Adenosine receptor A2a was above 100 µM each time.
In the case of `CC(=O)CNc1nc(-c2ccccc2)nc2nc(C)cn12`, the Ki in test [6] was above 10 µM.
Regarding `COc1ccc(-c2cn3ccccc3n2)cc1`, the inhibition came out at 76% in test [5] and 61% in test [3]. Also, the Ki on Adenosine receptor A1 [2] and at Adenosine receptor A2a was above 100 µM in each case.
Consider `Brc1ccc(-c2nc3ccccn3c2NC2CCCCC2)cc1`, for which the Ki at Adenosine receptor A1 [2] was 3.9 µM; at Adenosine receptor A2a, above 100 µM. Further, the inhibition in test [3] amounted to 54%.
`c1ccc(-c2cn3ccccc3n2)cc1`: the inhibition in test [5] is 49%; in test [3] it was 52%. For the same compound, the Ki at Adenosine receptor A1 [2] and on Adenosine receptor A2a was above 100 µM in each case.
With `Oc1ccc(-c2cn3ccccc3n2)cc1`, the inhibition in test [5] came out at 47%; in test [3], 85%. For the same compound, the Ki at Adenosine receptor A1 [2] and on Adenosine receptor A2a was above 100 µM each time.
